The text below walks through data of ChEMBL document CHEMBL1125574, “Structure and DNA binding activity of analogues of 1,5-bis(4-amidinophenoxy)pentane (pentamidine)” (J Med Chem, 1992).

Molecules are shown by their SMILES.

Assay [1] relates to Nucleic Acid. Kind of assay: DNA binding property estimated by measuring denaturation temperature on GC to poly (dGC)-poly(dGC), normalized to ethidium bromide.
The subject of assay [2] is Nucleic Acid. Kind of assay: DNA binding activity as denaturation temperatures on AT to poly (dA)-poly(dT) normalized to ethidium bromide. In kind it is functional.
For another assay, the system named is Calf thymus DNA. Kind of assay: Denaturation temperature change on binding to calf thymus DNA. It is filed as functional. In short, it runs like this:
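Calf thymus DNA at an initial absorbance of 0.3 A259 was heated at 18 °C/h, recording absorbance at 259 nm at 0.2 °C intervals. The melting midpoint was set from graphically selected start and end temperatures. ΔTm was taken against the DNA-alone Tm from the same experiment, as the mean of at least two determinations with standard errors.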

Assay [3] has as its system Nucleic Acid. The experiment in a line: Denaturation temperature change on binding on GC to poly(dGC)-poly(dGC). It is filed as functional. In short, it runs like this: (§1)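 Synthetic homopolymer, poly(dA)·poly(dT) or poly(dG-dC)·poly(dG-dC), at an initial absorbance of 0.15 A259. Samples were heated at 18 °C/h while absorbance at 259 nm was logged every 0.2 °C. Tm was taken as the curve midpoint between graphically chosen start and end temperatures. ΔTm is relative to the free polymer's Tm in the same run, averaged over at least two determinations with standard errors.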

Assay [4] relates to Nucleic Acid. Kind of assay: Denaturation temperature change on binding to AT to poly (dA)-poly(dT). It is filed as functional. Summed up:
as §1

`N=C(N)c1ccc(OCCCCOc2ccc(C(=N)N)cc2)cc1`: the ΔTm is 0.6 in the assay on Nucleic Acid [1]; 1.8 in the assay on Nucleic Acid [2]; 8.3 in the assay on Calf thymus DNA; 3.1 in the assay on Nucleic Acid [3]; 17.9 with Nucleic Acid [4].
The matching figures for `N=C(N)c1ccc(OCCCCOc2ccc(C(=N)N)cc2Cl)c(Cl)c1`: 0.8, 2.1, 8.9, 4.2 and 20.3.
The matching figures for `N=C(N)c1ccc(NCCCCCNc2ccc(C(=N)N)cc2N)c(N)c1`: 0.6, 2.1, 11, 3.3 and 20.9.
The matching figures for `N=C(N)c1ccc(OCCOc2ccc(C(=N)N)cc2)cc1`: 0.2, 0.8, 5.4, 1.3 and 7.5.
Consider `N=C(N)c1ccc(OCCCCOc2ccc(C(=N)N)cc2N)c(N)c1`, for which the ΔTm in the assay with Nucleic Acid [1] was 0.7; with Nucleic Acid [2] it was 2; with Calf thymus DNA, 9.6; in the assay with Nucleic Acid [3], 3.7; with Nucleic Acid [4], 19.4.
Regarding `N=C(N)c1ccc(OCCCCCCOc2ccc(C(=N)N)cc2)cc1`, the ΔTm was 0.5 in the assay with Nucleic Acid [1]; 1.9 in the assay with Nucleic Acid [2]; 9.1 in the assay on Calf thymus DNA; 2.8 in the assay on Nucleic Acid [3]; 19 with Nucleic Acid [4].
The matching figures for `N=C(N)c1ccc(NCCCNc2ccc(C(=N)N)cc2N)c(N)c1`: 0.9, 2.6, 12.4, 4.8 and 25.6.
Turning to `N=C(N)c1ccc(NCCCNc2ccc(C(=N)N)cc2[N+](=O)[O-])c([N+](=O)[O-])c1`, the ΔTm in the assay with Nucleic Acid [1] is 0.9; with Nucleic Acid [2], 2.7; in the assay on Calf thymus DNA, 12.4; with Nucleic Acid [3] it was 5; with Nucleic Acid [4], 26.6.
The like results for `N=C(N)c1ccc(NCCCCCNc2ccc(C(=N)N)cc2)cc1` were, in that order, 0.8, 2.1, 11.3, 4.4 and 20.7.
As to `N=C(N)c1ccc(OCCCCOc2ccc(C(=N)N)cc2[N+](=O)[O-])c([N+](=O)[O-])c1`, the ΔTm in the assay with Nucleic Acid [1] is 0.7; in the assay with Nucleic Acid [2], 1.5; with Calf thymus DNA, 9.6; with Nucleic Acid [3], 3.5; with Nucleic Acid [4] it was 14.7.
For `COc1cc(C(=N)N)ccc1OCCCCOc1ccc(C(=N)N)cc1OC`, the ΔTm with Nucleic Acid [1] was 0.2; in the assay with Nucleic Acid [2], 2.3; in the assay with Calf thymus DNA it was 10.2; in the assay with Nucleic Acid [3], 1.1; with Nucleic Acid [4], 22.9.
The like results for `COc1cc(C(=N)N)ccc1OCCCCCOc1ccc(C(=N)N)cc1OC` were, in that order, 0.5, 2.7, 12, 2.7 and 27.2.
The matching figures for `N=C(N)c1ccc(NCCCCCCNc2ccc(C(=N)N)cc2N)c(N)c1`: 0.7, 1.5, 8.3, 3.6 and 15.
The like results for `N=C(N)c1ccc(OCCCCCOc2ccc(C(=N)N)cc2[N+](=O)[O-])c([N+](=O)[O-])c1` were, in that order, 0.6, 2.2, 9.7, 3.2 and 21.6.
With `N=C(N)c1ccc(OCCCOc2ccc(C(=N)N)cc2N)c(N)c1`, the ΔTm with Nucleic Acid [1] is 1; in the assay with Nucleic Acid [2], 3.3; with Calf thymus DNA, 13.6; in the assay with Nucleic Acid [3] it was 5.2; in the assay with Nucleic Acid [4] it was 32.2.
The like results for `N=C(N)c1cccc(OCCCOc2cccc(C(=N)N)c2)c1` were, in that order, 0.6, 0.9, 7.6, 3 and 8.5.
As to `N=C(N)c1cccc(OCCCCCOc2cccc(C(=N)N)c2)c1`, the ΔTm in the assay on Nucleic Acid [1] is 0.4; with Nucleic Acid [2], 0.8; with Calf thymus DNA it was 7.6; in the assay on Nucleic Acid [3] it was 2.2; with Nucleic Acid [4], 7.6.
As to `N=C(N)c1ccc(OCCCOc2ccc(C(=N)N)cc2)cc1`, the ΔTm with Nucleic Acid [1] was 0.8; in the assay on Nucleic Acid [2], 3.2; with Calf thymus DNA, 14.7; with Nucleic Acid [3], 4.5; in the assay with Nucleic Acid [4] it was 32.
The matching figures for `N=C(N)c1ccc(NCCCCCNc2ccc(C(=N)N)cc2[N+](=O)[O-])c([N+](=O)[O-])c1`: 1.2, 2.2, 12.7, 6.2 and 22.1.
For `N=C(N)c1cccc(OCCCCCCOc2cccc(C(=N)N)c2)c1`, the ΔTm is 0.5 in the assay with Nucleic Acid [1]; 0.8 in the assay on Nucleic Acid [2]; 7.3 with Calf thymus DNA; 2.5 with Nucleic Acid [3]; 8.1 in the assay with Nucleic Acid [4].
As to `Cn1cc(NC(=O)c2cc(NC(=O)CNC(=N)N)cn2C)cc1C(=O)NCCC(=N)N`, the ΔTm in the assay on Nucleic Acid [1] was 0.2; in the assay with Nucleic Acid [2], 4.7; with Calf thymus DNA, 19; with Nucleic Acid [3], 1.1; in the assay with Nucleic Acid [4], 46.6.
As to `N=C(N)c1ccc(OCCCCCCOc2ccc(C(=N)N)cc2N)c(N)c1`, the ΔTm in the assay with Nucleic Acid [1] is 0.5; in the assay with Nucleic Acid [2] it was 1.9; with Calf thymus DNA, 9.5; with Nucleic Acid [3] it was 2.8; with Nucleic Acid [4], 18.4.
Regarding `N=C(N)c1ccc(NCCCNc2ccc(C(=N)N)cc2)cc1`, the ΔTm with Nucleic Acid [1] is 0.6; in the assay with Nucleic Acid [2], 2.6; in the assay on Calf thymus DNA, 11.6; in the assay with Nucleic Acid [3], 3; in the assay on Nucleic Acid [4], 25.7.
In the case of `N=C(N)c1ccc(NCCCCCCNc2ccc(C(=N)N)cc2)cc1`, the ΔTm in the assay on Nucleic Acid [1] was 0.5; with Nucleic Acid [2], 1.3; with Calf thymus DNA, 9.1; with Nucleic Acid [3], 2.9; in the assay with Nucleic Acid [4] it was 12.9.
The like results for `N=C(N)c1ccc(NCCCCNc2ccc(C(=N)N)cc2N)c(N)c1` were, in that order, 0.9, 1.3, 10.5, 4.6 and 13.2.
The matching figures for `COc1cc(C(=N)N)ccc1OCCCOc1ccc(C(=N)N)cc1OC`: 0.6, 3.8, 16.3, 3.4 and 38.
With `N=C(N)c1ccc(NCCNc2ccc(C(=N)N)cc2N)c(N)c1`, the ΔTm in the assay with Nucleic Acid [1] was 0.6; with Nucleic Acid [2] it was 1.7; in the assay with Calf thymus DNA it was 9.8; in the assay with Nucleic Acid [3] it was 3; in the assay on Nucleic Acid [4], 16.8.
As for `N=C(N)c1ccc(OCCOc2ccc(C(=N)N)cc2N)c(N)c1`, the ΔTm in the assay with Nucleic Acid [1] was 0.6; in the assay with Nucleic Acid [2], 1.7; in the assay on Calf thymus DNA it was 8.8; with Nucleic Acid [3], 3; in the assay on Nucleic Acid [4], 16.4.
The like results for `N=C(N)c1ccc(OCCOc2ccc(C(=N)N)cc2[N+](=O)[O-])c([N+](=O)[O-])c1` were, in that order, 0.4, 1, 5.6, 1.9 and 10.3.
On to `N=C(N)c1ccc(OCCCCCOc2ccc(C(=N)N)cc2)cc1`, for which the ΔTm with Nucleic Acid [1] is 0.6; with Nucleic Acid [2] it was 2.3; in the assay with Calf thymus DNA, 10.7; with Nucleic Acid [3], 3.2; with Nucleic Acid [4], 22.9.
For `N=C(N)c1ccc(OCCCCCOc2ccc(C(=N)N)cc2Cl)c(Cl)c1`, the ΔTm with Nucleic Acid [1] was 0.9; with Nucleic Acid [2], 2.5; with Calf thymus DNA it was 10.5; in the assay with Nucleic Acid [3], 4.6; in the assay with Nucleic Acid [4], 24.3.
In the case of `N=C(N)c1ccc(-c2cc3ccc(C(=N)N)cc3[nH]2)cc1`, the ΔTm in the assay on Nucleic Acid [1] was 1.3; in the assay with Nucleic Acid [2], 4.2; in the assay with Calf thymus DNA, 21.5; in the assay on Nucleic Acid [3] it was 6.9; with Nucleic Acid [4] it was 42.
The matching figures for `N=C(N)c1ccc(NCCCCNc2ccc(C(=N)N)cc2)cc1`: 0.5, 1.9, 10.3, 2.8 and 18.7.
As for `N=C(N)c1cccc(OCCCCOc2cccc(C(=N)N)c2)c1`, the ΔTm is 0.5 with Nucleic Acid [1]; 1.5 in the assay on Nucleic Acid [2]; 8.1 in the assay with Calf thymus DNA; 2.6 in the assay with Nucleic Acid [3]; 15.2 in the assay on Nucleic Acid [4].
On to `Cn1cc(NC(=O)c2cc(NC(=O)c3cc(NC=O)cn3C)cn2C)cc1C(=O)NCCC(=N)N`, for which the ΔTm in the assay with Nucleic Acid [1] was 0.4; with Nucleic Acid [2], 3.1; in the assay with Calf thymus DNA, 11.5; in the assay on Nucleic Acid [3], 1.9; in the assay on Nucleic Acid [4], 30.5.
For `N=C(N)c1ccc(OCCCCCOc2ccc(C(=N)N)cc2N)c(N)c1`, the ΔTm in the assay on Nucleic Acid [1] was 0.6; with Nucleic Acid [2], 2.1; in the assay with Calf thymus DNA, 10.8; with Nucleic Acid [3] it was 3.2; in the assay on Nucleic Acid [4], 20.7.
Turning to `CC[n+]1c(-c2ccccc2)c2cc(N)ccc2c2ccc(N)cc21`, the ΔTm is 1 with Nucleic Acid [1]; 1 in the assay with Nucleic Acid [2]; 12.4 with Calf thymus DNA; 9.9 with Nucleic Acid [3]; 12.4 with Nucleic Acid [4].
